# Measured values published in PubChem BioAssay.
# Active and inactive are the calls of the source.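 Rule for the calls, unless noted: active = fluorescence slope higher than the sample average by over 3 SD (cut at about -0.22 in these data, passing the limit was not always enough); inactive = the rest.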
# Tests used:
# [1] = inhibitors of TNFa-induced NFkB p65 translocation, primary screen, imaging, HUVEC, MLSMR starter and 10KST1 sets (AID 438;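 active = inhibition above 20% together with a positive visual image hit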;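 note: compound added about 3h40 before a 20 min TNFalpha stimulation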;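 for inhibition: signal is the nuclear over cytoplasmic p65 intensity ratio per well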); conditions: HUVEC TNFa-induced p65 nuclear translocation; cell count: measured here: nuclei count (cytotoxicity indicator), at 2.08 µM; inhibition: at 2 µM, stronger effect = higher value, 0% TNFa-plus-vehicle, 100% no-TNFa wells
# [2] = inhibitors of mutant huntingtin aggregation, primary screen, imaging, exon1htt(103Q)mCFP cells, high-content imaging (AID 483;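 active = visual image review flags a hit and inhibition of aggregation exceeds 20%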;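 note: compound exposure lasted 3 days before fixation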;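 for nuclei count: percent of the per-plate median nuclei count of sample wells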); conditions: exon1htt(103Q)mCFP cell line, aggregate imaging, at 2 µM; inhibition of aggregation: stronger effect = higher value; nuclei count: measured here: cell count, toxicity
# [3] = inhibitors of E-selectin induction by TNFa, primary screen, imaging, HUVEC, immunofluorescence, MLSMR starter and 10KST1 sets (AID 487;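 active = visually confirmed hit in the image check and inhibition above 20%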;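 for inhibition: signal is fraction of cell area covered by stained E-selectin grains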;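 for nuclei count: 100% = median nuclei count of all wells on the same plate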); conditions: HUVEC TNFalpha-induced E-selectin immunofluorescence imaging, at 2 µM; inhibition: stronger effect = higher value; nuclei count: measured here: cell number, toxicity
# [4] = target: Voltage-gated potassium channel subunit beta-2 (Rattus norvegicus) (UniProt P62483); assay: KvBeta enzyme negative modulators, primary screen, biochemical, NADPH fluorescence (AID 622); conditions: recombinant KvBeta, 4-cyanobenzaldehyde reduction, at 10 µM, stronger effect = higher value;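 note: slope of raw intensity against log time taken from 70 to 1610 s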
# [5] = target: Voltage-gated potassium channel subunit beta-2 (Rattus norvegicus) (UniProt P62483); assay: KvBeta positive modulators, primary screen, biochemical, NADPH fluorescence (AID 623;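 active = NADPH fluorescence slope more negative than the mean of all samples by about 3 SD, 99.7% confidence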;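 note: fluorescence intensity change per second fitted from 20 to 320 s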); conditions: Recombinant KvBeta, NADPH fluorescence decrease slope, 10 min; at 10 µM; stronger effect = lower value
# [6] = target: Alpha-2C adrenergic receptor (Homo sapiens) (UniProt P18825); assay: modulators of alpha2C/GIRK thallium flux, primary screen, cell-based, HEK293 alpha2C/GIRK1/2 (AID 624;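 active = fluorescence slope after compound addition differing from the mean of all screened samples at 99.7% confidence, in either direction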;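 note: slope of fluorescence ratio to pre-addition baseline per second over 15 to 24 s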); conditions: thallium flux BTC fluorescence, at 10 µM, actives lie on both sides
# [7] = inhibitors of larval lipid processing in zebrafish, primary screen, whole organism, PED6 fluorescence, gall bladder and intestine (AID 686;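 active = a full or partial loss of lipid-probe fluorescence in the fish gall bladder, intestine or both, judged by eye; inactive = no fluorescence loss, or compound toxic to the fish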;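 note: larvae 5 to 7 days old with five fish per well; signal comes from phospholipase A2 cleavage of quenched PED6 carried via bile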); conditions: Zebrafish larvae PED6 lipid processing, fluorescence scoring; screened at 20 µM (by protocol)
# Summary of the method: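 Incubation: overnight exposure of larvae to compound plus PED6 / Test system: live zebrafish larvae aged 5-7 days, whole organism / Amount: 5 larvae per well / Read-out basis: visual per-well fluorescence inhibition score / Signal: visual fluorescence microscopy scoring of gall bladder, gut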
# [8] = inhibitors of Sendai virus-induced IRF3 signaling, primary screen, TLR/RLR signaling modifier project, cell-based, Sendai virus stimulus, luciferase, 10K MLSCN set (AID 602276;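 active = inhibition at or above 50% at 10 µM; inactive = inhibition below 50%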;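 note: firefly luciferase from ISG56 promoter only with Renilla not read in this screen; 0% = Sendai virus plus DMSO and 100% = medium plus DMSO without virus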); conditions: HEK293 RL24 IRF3 luciferase reporter, at 10 µM, stronger effect = higher value
# [9] = inhibitors of poly I:C-induced TLR3 signaling, primary screen, cell-based, poly I:C stimulus, luciferase, 10K MLSCN set (AID 602277;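 active = inhibition of the reporter signal at or above 50%; inactive = inhibition below 50%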); conditions: HEK293-TLR3 RL24 IRF3 luciferase reporter, at 10 µM, stronger effect = higher value
# Voltage-gated potassium channel subunit beta-2 (Rattus norvegicus), sequence (P62483 whole entry, looked up): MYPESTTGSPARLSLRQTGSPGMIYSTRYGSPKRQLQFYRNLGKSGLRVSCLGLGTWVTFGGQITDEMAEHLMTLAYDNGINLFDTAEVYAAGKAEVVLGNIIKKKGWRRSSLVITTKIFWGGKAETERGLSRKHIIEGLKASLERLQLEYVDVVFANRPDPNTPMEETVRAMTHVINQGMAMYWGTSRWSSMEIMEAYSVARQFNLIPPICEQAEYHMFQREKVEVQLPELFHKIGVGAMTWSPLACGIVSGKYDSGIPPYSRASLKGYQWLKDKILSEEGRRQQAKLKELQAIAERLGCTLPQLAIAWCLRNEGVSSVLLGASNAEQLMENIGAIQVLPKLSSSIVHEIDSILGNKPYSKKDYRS
# Alpha-2C adrenergic receptor (Homo sapiens), sequence (P18825 whole entry, looked up): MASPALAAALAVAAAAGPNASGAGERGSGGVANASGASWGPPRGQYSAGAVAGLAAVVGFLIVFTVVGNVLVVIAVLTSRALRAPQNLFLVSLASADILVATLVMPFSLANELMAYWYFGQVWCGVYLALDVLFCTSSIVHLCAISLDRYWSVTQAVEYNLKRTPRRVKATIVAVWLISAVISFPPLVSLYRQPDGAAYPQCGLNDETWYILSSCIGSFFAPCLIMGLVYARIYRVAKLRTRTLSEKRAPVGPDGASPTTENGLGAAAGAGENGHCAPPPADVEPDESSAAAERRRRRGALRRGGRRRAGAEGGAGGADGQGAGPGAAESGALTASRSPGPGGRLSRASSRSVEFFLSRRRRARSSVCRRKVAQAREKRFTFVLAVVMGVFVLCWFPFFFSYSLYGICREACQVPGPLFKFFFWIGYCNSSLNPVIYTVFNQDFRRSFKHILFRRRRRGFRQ
Compound,cell count [1],inhibition [1],inhibition of aggregation [2],nuclei count [2] [%],inhibition [3],nuclei count [3] [%],fluorescence slope [4],NADPH fluorescence slope [5],slope [6],outcome [7],inhibition [8],inhibition [9]
CC(=O)/C(C[N+]1(C)CCCCC1)=N\O,566,12.1% (inactive),17.4% (inactive),107,26.6% (inactive),107,-0.403 (inactive),-5.2e-05 (inactive),0.00495 (inactive),inactive,8.76% (inactive),13.4% (inactive)
O=C(CSc1ncn[nH]1)NC1CC2CCC1C2 (stereo unspecified),264,-16.8% (inactive),17% (inactive),80.8,56.4% (inactive),53,-0.448 (inactive),-3.5e-05 (inactive),0.00492 (inactive),inactive,2.17% (inactive),7.86% (inactive)
C=CCNc1nc2c(c(=O)n(C)c(=O)n2C)n1CCCCCC,438,4.7% (inactive),-8% (inactive),94.9,4% (inactive),107,-0.39 (inactive),-3.7e-05 (inactive),0.00457 (inactive),inactive,8.07% (inactive),-34.5% (inactive)
O=C(CN(CC1CCCO1)S(=O)(=O)c1ccc(S(=O)(=O)NC2CC2)cc1)Nc1ccccc1 (stereo unspecified),502,-15.8% (inactive),17.8% (inactive),83.4,12.1% (inactive),96.1,-0.384 (inactive),-4.7e-05 (inactive),0.00436 (inactive),inactive,7.42% (inactive),7.34% (inactive)
CSc1ncc(Cl)c(C(=O)Nc2ccc(S(=O)(=O)N3CCOCC3)cc2)n1,288,-0.8% (inactive),-8.6% (inactive),101,2.7% (inactive),131,-0.433 (inactive),-5.7e-05 (inactive),0.00479 (inactive),inactive,4.78% (inactive),0.446% (inactive)
COc1ccc(CN(CC(=O)NCC2CCCO2)C(=O)CCC(=O)Nc2cc(C)on2)cc1 (stereo unspecified),242,7.6% (inactive),7.1% (inactive),89.3,13.1% (inactive),104,-0.399 (inactive),-1.6e-05 (inactive),0.00463 (inactive),inactive,-9.53% (inactive),-6.1% (inactive)
O=C(CSc1nnc(Cc2ccccc2)n1-c1cccc(Cl)c1)N1CCOCC1,352,10.5% (inactive),-18.8% (inactive),85.8,-207% (inactive),119,-0.4 (inactive),-4.5e-05 (inactive),0.00585 (inactive),inactive,-1.07% (inactive),9.14% (inactive)
COC(=O)c1ccccc1NC(=O)C12CCC(C)(C(=O)O1)C2(C)C (stereo unspecified),358,1.7% (inactive),-12.1% (inactive),106,29.1% (inactive),92.7,-0.433 (inactive),-4.4e-05 (inactive),0.00406 (inactive),inactive,20.2% (inactive),22.6% (inactive)
Cc1cc(C)nc(-n2nc(C)cc2NC(=O)c2ccc(Br)o2)n1,442,-7.3% (inactive),18.7% (inactive),90.1,21.7% (inactive),105,-0.374 (inactive),-5.8e-05 (inactive),0.00507 (inactive),inactive,-4.98% (inactive),20.1% (inactive)
COc1ccc(CC(=O)Nc2cc(Cl)ccc2O)cc1,605,-9.3% (inactive),12% (inactive),99.8,-72% (inactive),108,-0.409 (inactive),-1.5e-05 (inactive),0.00576 (inactive),inactive,-8.56% (inactive),-1.02% (inactive)
COc1ccc(OC)c(NC(=O)CSc2nnc(-c3ccco3)n2-c2ccccc2)c1,552,10.2% (inactive),9.3% (inactive),104,-59.6% (inactive),98.9,-0.466 (inactive),-3.5e-05 (inactive),0.00516 (inactive),inactive,12.9% (inactive),12.9% (inactive)
Cn1c(=O)[nH]c(=O)c2c1nc(Br)n2CCCSc1nc2ccccc2o1,588,-2.9% (inactive),-18.5% (inactive),112,-8.4% (inactive),100,-0.352 (inactive),-6.5e-05 (inactive),0.00502 (inactive),inactive,17.2% (inactive),9.4% (inactive)
CCCN1Cc2cccc(C(=O)NC3CCCC3)c2C1=O,653,0.7% (inactive),14% (inactive),95.2,-62.4% (inactive),101,-0.349 (inactive),-6.1e-05 (inactive),0.0059 (inactive),inactive,11.8% (inactive),22.8% (inactive)
